Data set [1] addresses GABA-A receptor; anion channel. Kind of data set: In vitro inhibition of [3H]GABA binding to Gamma-aminobutyric acid receptor from rat brain synaptic membranes. In kind it is cell membranes, Membrane. In a few lines: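 Rat brain synaptic membranes (0.8–1.2 mg protein) incubated in triplicate in 50 mM Tris-citrate pH 7.1 with 5 nM [3H]GABA and various test concentrations, 15 min at 2 °C. Centrifugation at 48000g for 10 min, pellets rinsed twice with cold water, scintillation counting. Nonspecific binding (1 mM GABA) subtracted. IC50 by log-probit analysis of inhibition at at least four concentrations.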

The nature of data set [2]: pKa value of the compound. In kind it is physicochemical. In a few lines:
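Potentiometric titration with 0.1 N NaOH to pH ca. 10, ionic strength held constant with 0.15 M KCl.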

The next data set has as its target GABA transporter (Rattus norvegicus, UniProt P31647+P23978+P31646+P48056). Kind of data set: In vitro inhibition of rat neuronal (synaptosomal) GABA uptake. In kind it is protein assay. A digest of the protocol:
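Crude rat whole-brain synaptosomes (homogenized in 0.32 M sucrose, 600g and 25000g spins at 4 °C) suspended in oxygenated phosphate medium. Preincubated 10 min at 25 °C with inhibitor, then [3H]GABA added to 50 nM final and incubated 10 min more. Rapid glass-fiber filtration, ice-cold buffer wash, scintillation counting.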

By IC50 is commonly meant the concentration that gives 50% inhibition. A lower IC50 goes with inhibition by little substance. In the case of `Oc1noc2c1CNCC2`, the IC50 in data set [1] was 72 µM.

What is called pKa is the negative logarithm of the acid dissociation constant. In data set [2], `Oc1onc2c1CCNCC2` registered a pKa of 3.3. In addition, the 50% inhibitory concentration (IC50) in data set [1] was 15 µM; on GABA transporter, over 300 µM.

In data set [2], `Oc1onc2c1CNCCC2` had a pKa of 2.6. In addition, the 50% inhibitory concentration (IC50) in data set [1] is over 100 µM; at GABA transporter it was over 300 µM.

The compound `NCCC(N)C(=O)O` (stereo unspecified) gave a pKa in data set [2] of 4. In data set [1], this compound registered a half-inhibitory concentration (IC50) of 0.033 µM.

`Oc1onc2c1CNCC2` had a pKa in data set [2] of 3. The IC50 was 100 µM in data set [1] and 130 µM at GABA transporter.

`Oc1noc2c1CCNCC2`: the IC50 against GABA transporter was over 300 µM.

`Oc1onc2c1CCCNC2` had a pKa in data set [2] of 2.5. The half-maximal inhibitory concentration (IC50) was over 100 µM in data set [1] and over 300 µM at GABA transporter.

For the origin of these results see ChEMBL document CHEMBL1123396, “Glycine antagonists. Synthesis, structure, and biological effects of some bicyclic 5-isoxazolol zwitterions” (J Med Chem, 1986).
